# Assay results: ChEMBL document CHEMBL1156051, “Synthesis and evaluation of lysophosphatidylserine analogues as inducers of mast cell degranulation. Potent activities of lysophosphatidylthreonine and its 2-deoxy derivative” (J Med Chem, 2009)
# Active and inactive are the calls of the source. The calls are words filed in the database; no cut-off is given here.
# Assays:
# [1] = tested on: Mast cell; test: Induction of C57BL/6 mouse peritoneal mast cell degradation assessed as concanavalin A-induced histamine release at 0.01 to 10 uM after 15 mins fluorometric assay; assay type: functional, cell-based
# Summary of the method: (§1)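 Peritoneal mast cells at 5 × 10^4/mL in HEPES-buffered Tyrode stimulated with analogue plus 10 μg/mL concanavalin A for 15 min at 37 C. Supernatant histamine measured fluorometrically and expressed as percent of total cell histamine. Means ± SE of three independent experiments.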
# [2] = tested on: Mast cell; test: Induction of Wistar rat peritoneal mast cell degradation assessed as concanavalin A-induced histamine release after 15 mins fluorometric assay; assay type: functional, cell-based; conditions: 0.25 h
# Summary of the method: (§2)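 Peritoneal mast cells at 5 × 10^4/mL in HEPES-buffered Tyrode stimulated with analogue plus 100 μg/mL concanavalin A for 15 min at 37 C. Supernatant histamine measured fluorometrically and expressed as percent of total cell histamine. Means ± SE of three independent experiments.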
# [3] = tested on: Mast cell; test: Induction of Wistar rat peritoneal mast cell degradation assessed as concanavalin A-induced histamine release at 0.01 to 10 uM after 15 mins fluorometric assay; assay type: functional, cell-based; summary of the method: as §2
# [4] = tested on: Mus musculus; test: Increase in plasma histamine level in iv dosed C57BL/6 mouse after 2 mins by EIA; assay type: functional, organism-based
# Summary of the method: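 Mice injected i.v. with analogue in PBS with 0.1% BSA; blood taken 2 min after injection and plasma histamine measured by enzyme immunoassay. Means ± SE of three independent experiments.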
# [5] = tested on: Mast cell; test: Induction of C57BL/6 mouse peritoneal mast cell degradation assessed as concanavalin A-induced histamine release after 15 mins fluorometric assay; assay type: functional, cell-based; conditions: C57BL/6, Mast cell, 0.25 h; summary of the method: as §1
# [6] = tested on: Mus musculus; test: Effect on hypothermic effect in iv dosed C57BL/6 mouse assessed as reduction in rectal temperature measured every 5 to 10 mins for 60 mins; assay type: functional, organism-based
# Summary of the method: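 Analogue suspended in PBS with 0.1% BSA and given intravenously; rectal temperature read with a rectal probe every 5 or 10 min for 60 min. Means ± SE of three independent experiments.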
# [7] = tested on: Mus musculus; test: Effect on hypothermic effect in mast cell-deficient WBB6F1 mouse assessed as reduction in rectal temperature at 10 ug, iv measured every 5 to 10 mins for 60 mins; assay type: functional, organism-based
# Summary of the method: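 W/Wv mast cell-deficient mice, with C57BL/6 as comparison, were given 10 μg iv in PBS containing 0.1% BSA. Rectal temperature was monitored every 5 or 10 min for 60 min. Three independent experiments.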
Compound,EC50 [2],EC50 [5],Activity [1],Activity [3],Activity [4],Activity [6],Activity [7]
CCCCCCCCCCCCCCCCCC(=O)OCCOP(=O)(O)OC[C@H](N)C(=O)O,> 10000 nM,–,inactive,inactive,–,–,–
CCCCCCCCCCCCCCCCCC(=O)OC[C@@H](O)COP(=O)(O)O[C@@H]1CCN[C@H]1C(=O)O,> 10000 nM,–,inactive,inactive,–,–,–
CCCCCCCCCCCCCCCCCC(=O)OCCCCCOP(=O)(O)OC[C@H](N)C(=O)O,> 10000 nM,–,inactive,inactive,–,–,–
CCCCCCCCCCCCCCCCCC(=O)OC[C@@H](O)COP(=O)(O)OC[C@H](NC)C(=O)O,> 10000 nM,–,inactive,inactive,–,–,–
CCCCCCCCCCCCCCCCCC(=O)O[C@H](C)COP(=O)(O)OC[C@H](N)C(=O)O,> 10000 nM,–,–,–,–,–,–
CCCCCCCCCCCCCCCCCC(=O)OC[C@@H](O)COP(=O)(O)O[C@H]1CN[C@@H](C(=O)O)C1,> 10000 nM,–,inactive,inactive,–,–,–

# These reach a lower EC50 [2]. Values come first.
EC50 [2],EC50 [5],Compound,Activity [1],Activity [3],Activity [4],Activity [6],Activity [7]
5000 nM,–,CCCCCCCCCCCCCCCCCC(=O)OCCCCOP(=O)(O)OC[C@H](N)C(=O)O,inactive,inactive,–,–,–
5000 nM,–,CCCCCCCCCCCCCCCCCC(=O)NC[C@@H](O)COP(=O)(O)OC[C@H](N)C(=O)O,inactive,inactive,–,–,–
2000 nM,–,CCCCCCCCCCCCCCCCCC(=O)OC[C@H](COP(=O)(O)OC[C@H](N)C(=O)O)OC,–,–,–,–,–
100 nM,7 nM,CCCCCCCCCCCCCCCCCC(=O)OCCCOP(=O)(O)O[C@H](C)[C@H](N)C(=O)O,Active,Active,Active,Active,inactive
60 nM,–,CCCCCCCCCCCCCCCC(=O)OCCCOP(=O)(O)O[C@H](C)[C@H](N)C(=O)O,Active,Active,–,–,–
40 nM,20 nM,CCCCCCCCCCCCCCCC(=O)OC[C@@H](O)COP(=O)(O)O[C@H](C)[C@H](N)C(=O)O,–,–,Active,–,–
